Data reported in paper PMC3042207 (British Journal of Pharmacology, 2011).
Several values for one entry are separate records, joined by “and”; a condition that tells them apart may be missing. Identical values can stand only once.

How the values were obtained:
[1] = mouse model; ref Maurer et al., 2007; cited from earlier work
UGT 1A3 = target: T1, UGT 1A3 (Homo sapiens, UniProt P35503); assay: Glucuronidation of 4-HPR by UGT 1A3 supersomes; format: in vitro ADME; settings: UGT 1A3, 1 mg·mL^−1; 4-HPR 0-2000 µM, 3 h
T1 sequence (P35503 29-534): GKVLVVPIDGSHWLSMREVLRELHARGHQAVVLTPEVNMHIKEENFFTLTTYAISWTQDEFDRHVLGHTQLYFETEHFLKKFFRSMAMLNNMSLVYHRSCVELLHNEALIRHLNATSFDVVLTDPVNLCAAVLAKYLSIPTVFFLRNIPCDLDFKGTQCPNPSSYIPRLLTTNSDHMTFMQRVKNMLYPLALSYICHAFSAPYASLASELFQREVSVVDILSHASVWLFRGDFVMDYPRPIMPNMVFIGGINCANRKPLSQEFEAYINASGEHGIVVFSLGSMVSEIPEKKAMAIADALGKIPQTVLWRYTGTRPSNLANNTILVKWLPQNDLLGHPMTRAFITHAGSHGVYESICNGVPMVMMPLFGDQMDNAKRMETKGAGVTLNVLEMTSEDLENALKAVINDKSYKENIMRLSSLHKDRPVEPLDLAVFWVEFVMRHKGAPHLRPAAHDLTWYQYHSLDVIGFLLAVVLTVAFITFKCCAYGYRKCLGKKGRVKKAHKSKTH

[2] = system: human liver microsomes (HLM); assay: Glucuronidation of 4-HPR by human liver microsomes; format: in vitro ADME; settings: HLM, 1 mg·mL^−1; 4-HPR 0-2000 µM, 3 h
In short: (§1)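 Intestinal or liver microsomes at 1 mg·mL−1 are incubated with 0–2000 µM substrate (13 levels) for 3 h at 37°C. The buffer is 50 mM Tris-HCl, pH 7.5, with alamethicin 25 µg·mL−1, 8 mM MgCl2, 2 mM UDP-glucuronic acid and 0.25% methanol. Reactions are started with enzyme and stopped with ice-cold acetonitrile. The glucuronide is quantified by C18 HPLC, with identity confirmed by β-glucuronidase. Vmax is in peak area units·min−1; mean ± SD of three independent experiments.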

[3] = Glucuronidation of 4-HPR by human liver microsomes; format: in vitro ADME; settings: human, human liver microsomes, pH 7.5
In short: as §1

[4] = system: human liver microsomes (HLM); assay: Formation of 4-MPR from 4-HPR by HLM with SAM; format: in vitro ADME; settings: HLM 0.5 mg·mL^−1, 0–100 µM 4-HPR, 0.2 mM SAM, 3 h
[5] = system: human liver microsomes (HLM); assay: Oxidative metabolism of 4-HPR by human liver microsomes; format: in vitro ADME; settings: 4-HPR 0-20 µM, 3 h, HPLC, mean ± SD, n≥3
In short: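 Termination is with ice-cold acetonitrile, then centrifugation at 10 000× g. The 4′-hydroxy and 4′-oxo metabolites are resolved by reversed-phase HPLC with photodiode-array detection. Vmax is derived from formation rates; mean ± SD, n ≥ 3.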

UGT 1A1 = target: T2, UGT 1A1 (Homo sapiens, UniProt P22309); assay: Glucuronidation of 4-HPR by UGT 1A1 supersomes; format: in vitro ADME; settings: UGT 1A1, 1 mg·mL^−1; 4-HPR 0-2000 µM, 3 h
T2 sequence (P22309 26-533): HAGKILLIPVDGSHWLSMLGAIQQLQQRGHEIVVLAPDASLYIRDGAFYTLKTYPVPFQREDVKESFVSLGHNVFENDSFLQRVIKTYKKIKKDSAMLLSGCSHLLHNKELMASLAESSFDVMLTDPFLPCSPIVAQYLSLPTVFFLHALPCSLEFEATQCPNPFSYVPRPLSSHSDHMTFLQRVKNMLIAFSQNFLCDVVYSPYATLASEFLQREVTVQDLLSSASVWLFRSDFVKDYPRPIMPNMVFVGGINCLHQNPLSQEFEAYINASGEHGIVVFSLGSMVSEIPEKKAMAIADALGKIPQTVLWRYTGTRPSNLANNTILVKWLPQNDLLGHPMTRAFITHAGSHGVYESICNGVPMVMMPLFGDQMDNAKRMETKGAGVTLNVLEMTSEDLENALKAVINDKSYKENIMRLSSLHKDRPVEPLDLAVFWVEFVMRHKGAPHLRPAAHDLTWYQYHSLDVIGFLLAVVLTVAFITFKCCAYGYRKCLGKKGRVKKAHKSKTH

individual human CYPs = format: in vitro ADME; settings: CYPs 3A4, 3A5 and 2C8 supersomes
In short: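 Reactions are stopped with acetonitrile and the 4′-hydroxy metabolite is measured by HPLC. With no authentic standard, Vmax is given in peak area units·min−1. Values are mean ± SD of at least three experiments.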

[6] = Glucuronidation of 4-HPR by human intestinal microsomes; format: in vitro ADME; settings: human, human intestinal microsomes, pH 7.5
In short: as §1

[7] = system: human intestinal microsomes (HIM); assay: as above; format: in vitro ADME; settings: HIM, 1 mg·mL^−1; 4-HPR 0-2000 µM, 3 h
In short: as §1

UGT 1A6 = target: T3, UGT 1A6 (Homo sapiens, UniProt P19224); assay: Glucuronidation of 4-HPR by UGT 1A6 supersomes; format: in vitro ADME; settings: UGT 1A6, 1 mg·mL^−1; 4-HPR 0-2000 µM, 3 h
T3 sequence (P19224 27-532): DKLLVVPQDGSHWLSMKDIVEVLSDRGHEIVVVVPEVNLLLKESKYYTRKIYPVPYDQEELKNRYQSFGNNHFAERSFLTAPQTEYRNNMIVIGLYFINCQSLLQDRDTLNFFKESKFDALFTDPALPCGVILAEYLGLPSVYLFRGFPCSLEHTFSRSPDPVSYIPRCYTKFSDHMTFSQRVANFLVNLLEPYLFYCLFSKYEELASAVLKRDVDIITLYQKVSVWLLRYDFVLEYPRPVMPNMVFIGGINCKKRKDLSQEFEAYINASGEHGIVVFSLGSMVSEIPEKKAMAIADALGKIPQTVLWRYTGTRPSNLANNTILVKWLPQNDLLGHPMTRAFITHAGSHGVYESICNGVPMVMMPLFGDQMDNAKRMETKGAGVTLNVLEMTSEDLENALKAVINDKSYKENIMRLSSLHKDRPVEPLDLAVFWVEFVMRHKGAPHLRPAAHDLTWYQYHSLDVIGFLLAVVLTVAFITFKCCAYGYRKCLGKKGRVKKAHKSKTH

Vmax, 4-HPR glucuronide formation (UGT 1A3): 317 ± 18 peak area U·min^−1
Km at 3 h [3]: 540 ± 69 µM
Km ([4]; read-out: Km, 4-MPR formation): 236 µM
Vmax, 4-HPR glucuronide formation (UGT 1A1): 577 ± 34 peak area U·min^−1
Km at 3 h [6]: 1210 ± 202 µM
Vmax, 4-HPR glucuronide formation (UGT 1A6): 124 ± 6 peak area U·min^−1
SMILES: CC1=C(/C=C/C(C)=C/C=C/C(C)=C/C(=O)Nc2ccc(O)cc2)C(C)(C)CCC1 [4-HPR, fenretinide]
increase of plasma concentrations, lipid matrix vs oil-based capsules [1]: up to seven-fold
Vmax, 4-HPR glucuronide formation, per pmol UGT (UGT 1A3): 2.11 peak area U·min^−1·pmol^−1 UGT and 2.11 ± 0.12 peak area U·min^−1·pmol^−1 UGT
Vmax, 4-HPR glucuronide formation [2]: 679 ± 39 peak area U·min^−1
Vmax, 4-MPR formation ([4]; calculated): 823 peak U·min^−1
Vmax, 4′-OH 4-HPR formation [5]: 28 peak area U·min^−1 and 28 ± 6 peak area U·min^−1
Vmax, 4′-oxo 4-HPR formation [5]: 131 peak area U·min^−1 and 131 ± 14 peak area U·min^−1
Vmax, 4-HPR glucuronide formation, per pmol UGT (UGT 1A1): 0.62 peak area U·min^−1·pmol^−1 UGT and 0.62 ± 0.04 peak area U·min^−1·pmol^−1 UGT
Vmax, 4′-OH 4-HPR production, range over supersomes expressing individual CYPs (individual human CYPs): 115–282 peak area U·min^−1
Vmax, 4-HPR glucuronide formation [7]: 418 ± 38 peak area U·min^−1
Vmax, 4-HPR glucuronide formation, per pmol UGT (UGT 1A6): 0.02 peak area U·min^−1·pmol^−1 UGT and 0.02 ± 0.001 peak area U·min^−1·pmol^−1 UGT
